Data on 97 molecules can be found in ChEMBL document CHEMBL4513216, “Probing the Open Global Health Chemical Diversity Library for Multistage-Active Starting Points for Next-Generation Antimalarials” (ACS Infect Dis, 2020).

Structures are written as SMILES.

This series is described as follows: Toxicity liver stage against HepG2, at 10uM. Type of series: cell-based. Further details: test concentration 10 uM, cell line HepG2-A16-CD81EGFP. Particulars: human, HepG2-A16-CD81EGFP cells; read-out: INHIBITION
In a few lines: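 Uninfected HepG2-A16-CD81EGFP cells, 3 × 10^3 per well, 1536-well, plated on prespotted compound at 10 μM final, parasite-free screening media added to match infected plates; puromycin 10 μM positive, DMSO 0.5% negative; run in parallel with 48 h PbLuc assay at 37 °C, 5% CO2; viability by CellTiter-Glo luminescence, normalized to controls.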
Turning to `COC(=O)N1CC[C@@]2(O)CCCC[C@H]2[C@@H]1c1ccc2c(c1)OCO2`, the cytotoxicity at 10 µM came out at 2.91%.

For the molecule `Cc1ccc(S(=O)(=O)c2ncccc2CN2CCCC2)cc1`, the cytotoxicity at 10 µM was -49.4%.

Take `Cc1noc(C)c1S(=O)(=O)NCC(O)c1ccc2c(c1)CCO2` (configuration not stated): the cytotoxicity at 10 µM worked out at 0.407%.

For `COc1ccc(C(=O)N2CCO[C@H]3[C@H](OCC4CC4)CC[C@@H]32)cc1F`, the cytotoxicity at 10 µM came to 18.2%.

For the molecule `CN(C)CCNC(=O)c1nc2c(o1)CN(c1ncccn1)C2`, the cytotoxicity at 10 µM is -0.603%.

Consider `O=C1[C@H]2CN(c3ncc(F)cn3)C[C@H]2CN1CC1CC1`, for which the cytotoxicity at 10 µM was 6.19%.

Regarding `Cc1nnc([C@@H]2CCO[C@@H]3CCN(C(=O)Cc4ccsc4)C[C@@H]32)o1`, the cytotoxicity at 10 µM was found to be 9.43%.

In the case of `Cc1ccc(C(=O)N2CCN3C[C@H](Oc4cncnc4)C[C@H]3C2)cn1`, the cytotoxicity at 10 µM stood at 5.01%.

Take `Cc1noc(C)c1CN1CC2(CCN(C(=O)c3cccn3C)C2)CC1=O` (configuration not stated): the cytotoxicity at 10 µM stood at 6.53%.

`CCc1ccc(C(=O)N2CC(C(=O)NC(C)C)C3(CCOCC3)C2)cc1` (configuration not stated): the cytotoxicity at 10 µM was determined as 3.65%.

Consider `CCOC(=O)C1CCN(C(=O)c2cc(F)ccc2-n2cnnn2)CC1`, for which the cytotoxicity at 10 µM was -0.121%.

Turning to `CCN1CCCC(O)(CN(C)Cc2c(C)nn(C)c2C)C1` (configuration not stated), the cytotoxicity at 10 µM turned out to be 4.95%.

Take `COCCNC(=O)C(C)n1nc(-c2ccco2)cc(N)c1=O` (configuration not stated): the cytotoxicity at 10 µM came to 2.62%.

As to `Cc1noc(-c2cnc(NCC3CCCO3)nc2-c2ccco2)c1C` (configuration not stated), the cytotoxicity at 10 µM turned out to be 7.74%.

Regarding `COCC(=O)N1CCCC(c2nc(N(C)C)ncc2-c2ccccc2)C1` (configuration not stated), the cytotoxicity at 10 µM was found to be 6.1%.

For the molecule `Cc1nccn1CC1CCCN(S(=O)(=O)c2cnn(C)c2)C1` (configuration not stated), the cytotoxicity at 10 µM amounted to 8.58%.

As to `CC(=O)N1CCc2nnc(C3CCCCN3CC3CCCCC3)n2CC1` (configuration not stated), the cytotoxicity at 10 µM worked out at 10.2%.

With `Cc1nccc(N2CCCC(C)(C(=O)NC3CCCC3)C2)n1` (configuration not stated), the cytotoxicity at 10 µM is -18.6%.

As to `CN1CCN(C(=O)C2CCCN(c3cccnn3)C2)CC1` (configuration not stated), the cytotoxicity at 10 µM was -10.8%.

On to `Cc1cccc(CN2CCC(C3Nc4ccccc4S(=O)(=O)N3)CC2)n1` (configuration not stated), for which the cytotoxicity at 10 µM is -18.9%.

`CC(C)N1CCC(c2nccnc2Nc2ncccn2)CC1`: the cytotoxicity at 10 µM is -23.7%.

`CC(=O)N1CCCC(c2ccnc(Nc3cnccn3)n2)C1` (configuration not stated): the cytotoxicity at 10 µM was -12.5%.

Turning to `CNC(=O)C1(c2cnccn2)CCCN1C(=O)c1ccccn1` (configuration not stated), the cytotoxicity at 10 µM amounted to 10.1%.

Take `C=Cn1ncc(CN2C[C@@H]3C[C@@H](O)CN3C[C@@H]2Cc2ccccc2)c1C`: the cytotoxicity at 10 µM is 4.02%.

For `Cn1ccc(C(=O)N2CCC(Cc3cccc4ncccc34)CC2)n1`, the cytotoxicity at 10 µM is -3.17%.

Regarding `CC(=O)N1Cc2ccccc2CC2(CCCCN2C)C1` (configuration not stated), the cytotoxicity at 10 µM was determined as 3.87%.

As for `O=C(Nc1c(N2CCCC2)cccc1N1CCCC1)c1cnsn1`, the cytotoxicity at 10 µM is -43%.

Consider `CC(O)CCN(C)C(=O)Nc1cc(F)cc(Br)c1` (configuration not stated), for which the cytotoxicity at 10 µM stood at 4.12%.

With `O=C(Nc1cc(C(F)(F)F)c[nH]c1=O)C1CCCNC1` (configuration not stated), the cytotoxicity at 10 µM is 5.15%.

For the molecule `CCN(Cc1nccn1C)C1CCN(c2ccccc2)C1=O` (configuration not stated), the cytotoxicity at 10 µM turned out to be 4.19%.

In the case of `Cc1nnc(NC(=O)NCc2ccc(C)n2C)s1`, the cytotoxicity at 10 µM was -2.08%.

On to `CC(C)c1nccn1CC1CCCN1Cc1nc2ccccc2n1C` (configuration not stated), for which the cytotoxicity at 10 µM was -43.9%.

Turning to `CCc1c(NCc2cccnc2)cnn1CC(C)C`, the cytotoxicity at 10 µM was -0.625%.

In the case of `CCC(CNC(=O)Cn1ccnc1)Oc1cccc(F)c1` (configuration not stated), the cytotoxicity at 10 µM was -45.8%.

For `Cc1cc(C)c(CNC(=O)NCCc2cccnc2)c(=O)[nH]1`, the cytotoxicity at 10 µM was -53.3%.

Turning to `Cn1cccc(NC(=O)NCc2cccc(CO)c2)c1=O`, the cytotoxicity at 10 µM is -55.5%.

For the molecule `Cc1cc(C)n(CC(C)CNC(=O)NCc2c(C)cc(C)[nH]c2=O)n1` (configuration not stated), the cytotoxicity at 10 µM was -7.86%.

Regarding `C=C(C)CN1CCC(NC(=O)Nc2ccc(F)c(C(N)=O)c2)CC1`, the cytotoxicity at 10 µM is -6.08%.

As for `COCCN1CCC(CNC(=O)Nc2ccc(-c3ccccc3)cc2)C1` (configuration not stated), the cytotoxicity at 10 µM was -15.2%.

As to `Cc1occc1C(=O)NCC(=O)NCCOc1ccc2c(c1)CCC2`, the cytotoxicity at 10 µM was -2.83%.

Turning to `Cc1cnn(CC2CCCN2Cc2cc(=O)n3cc(C)ccc3n2)c1` (configuration not stated), the cytotoxicity at 10 µM is -10.9%.

Consider `COc1ccc(N)c(N2CCN(C(C)=O)CC2)n1`, for which the cytotoxicity at 10 µM was -6.22%.

For the molecule `Cc1cc(NC(=O)CN(C)CC2CCCN2c2cccnn2)n(C)n1` (configuration not stated), the cytotoxicity at 10 µM came to 7.85%.

For `Clc1ccc2oc(C3CCN(Cc4nc(C5CC5)no4)CC3)nc2c1`, the cytotoxicity at 10 µM was -5.15%.

With `Cc1ccc(CN(C)C(=O)CN2CCCC2Cn2cncn2)cc1` (configuration not stated), the cytotoxicity at 10 µM was 7.84%.

As for `CN(C)C(=O)C1CCCN1CCCNC(=O)c1ccccc1Cl` (configuration not stated), the cytotoxicity at 10 µM was -8.27%.

As to `Cn1cnnc1-c1ccnc(NCc2ccc3c(c2)OCCO3)c1`, the cytotoxicity at 10 µM was -11%.

As for `CNC(=O)Cc1ccccc1NC(=O)C1CCCC1`, the cytotoxicity at 10 µM came out at 31.1%.

For the molecule `Cc1c(C(=O)NC2(C#N)CCSC2)nnn1-c1ccccc1Cl` (configuration not stated), the cytotoxicity at 10 µM is -5.34%.

`COCCOc1ncccc1C(=O)Nc1c(C)cnn1CC1CC1`: the cytotoxicity at 10 µM was 3.36%.

For `O=C(Nc1ccc(-n2cccn2)cc1)N1CCC(O)C1` (configuration not stated), the cytotoxicity at 10 µM amounted to 19.9%.

Turning to `CCC(C)Oc1cc(C(=O)Nc2nnc(C(C)C)[nH]2)ccn1` (configuration not stated), the cytotoxicity at 10 µM was -11.2%.

Take `CSc1ccsc1C(=O)NS(=O)(=O)c1ccc(F)cc1`: the cytotoxicity at 10 µM is -3.91%.

For the molecule `COC(=O)C1CCN(C(=O)Nc2cc(-n3cccc3)ccc2F)CC1`, the cytotoxicity at 10 µM was determined as 5.44%.

For `CCc1nc(CCNc2ccc(S(N)(=O)=O)cc2C#N)cs1`, the cytotoxicity at 10 µM was -54.6%.

On to `Cc1nc(-c2ccc(Cl)s2)sc1C(=O)O`, for which the cytotoxicity at 10 µM worked out at 7.51%.

In the case of `N#Cc1ccc(N2CCCN(CC(=O)N3CCOCC3)CC2)cc1`, the cytotoxicity at 10 µM was 6.62%.

For `COCCN1CCC(CNC(=O)C2(C#N)CCCC2)CC1`, the cytotoxicity at 10 µM was determined as 6.93%.

Take `COC1CCC(N(C)c2ccnc(N(C)C)n2)CC1` (configuration not stated): the cytotoxicity at 10 µM was -13.6%.

For the molecule `CN(C1CCCC1)C(C)(C)C(=O)NCCS(C)(=O)=O`, the cytotoxicity at 10 µM is -49.7%.

With `CCN(CC(=O)NC(C)C)S(=O)(=O)N1CCC(C)C1` (configuration not stated), the cytotoxicity at 10 µM was -3.26%.

On to `COCC(NC(=O)c1cc[nH]n1)c1cccc(C(F)(F)F)c1` (configuration not stated), for which the cytotoxicity at 10 µM was -10.7%.

On to `CCOCC1CN(C(=O)Cc2ccccn2)Cc2c1cnn2CC` (configuration not stated), for which the cytotoxicity at 10 µM is -69.3%.

Regarding `CNc1ncc(-c2ccnn2C2CCN(C(C)=O)CC2)cn1`, the cytotoxicity at 10 µM was 0.581%.

On to `Cc1nn(C)c(C)c1CN(C)c1nc(C2CCCC2)nc2c1cnn2C`, for which the cytotoxicity at 10 µM is 27.9%.

In the case of `Cn1ccnc1C1CCCN(C(=O)c2ccncc2F)C1` (configuration not stated), the cytotoxicity at 10 µM stood at 3.18%.

In the case of `Cc1nc(CC(=O)NCCN2CCC(c3ccccc3C)C2)cs1` (configuration not stated), the cytotoxicity at 10 µM was -40%.

Consider `COc1ccc(NC(=O)c2cccc(CN3CCCC3C)c2)cc1OC` (configuration not stated), for which the cytotoxicity at 10 µM was found to be 0.636%.

As to `Nc1ncccc1CN1C[C@H]2OC(=O)N(Cc3ccccn3)[C@H]2C1`, the cytotoxicity at 10 µM worked out at 13.9%.

With `CC(C)n1ccnc1C1CCN(Cc2ccc(C(F)(F)F)c(F)c2)CC1`, the cytotoxicity at 10 µM is -7.43%.

Take `Cc1ccncc1C(=O)N1C[C@H]2CN(CC3CCC3)C[C@@]2(C(=O)O)C1`: the cytotoxicity at 10 µM was -5.73%.

As to `CCCc1nc(N(C)CCc2noc(C(C)C)n2)c2cnn(C)c2n1`, the cytotoxicity at 10 µM was determined as 3.86%.

Take `Cc1nccn1CCC(=O)N1CCC2(CCC(=O)N(CC3CC3)C2)CC1`: the cytotoxicity at 10 µM was -8.46%.

With `CSc1nc(O)c(Cc2ccccc2)c(=O)n1-c1ccccc1`, the cytotoxicity at 10 µM is -6.24%.

Take `COc1cc(Cl)cc(C(=O)N2CCC3(CCCNC3)C2)c1` (configuration not stated): the cytotoxicity at 10 µM is -7%.

Take `N#Cc1nccnc1N1CCC(C(O)c2cccs2)CC1` (configuration not stated): the cytotoxicity at 10 µM is -38%.

With `C=C(C)COc1cccc(C(=O)N(C)C(C)c2ccncn2)c1` (configuration not stated), the cytotoxicity at 10 µM is -50%.

With `O=C(O)c1cccnc1CN1CCOc2ccccc2C1`, the cytotoxicity at 10 µM was 7.66%.

Regarding `Cc1ccnc(CC(C)N(C)Cc2ccc3c(c2)CCO3)c1` (configuration not stated), the cytotoxicity at 10 µM turned out to be 1.63%.

On to `Cc1nc(NCc2ccc(C)o2)cc(C2CCNCC2)n1`, for which the cytotoxicity at 10 µM came out at 4.52%.

Regarding `CN1CC2(CCCN(Cc3cccc(Oc4ccccc4)c3)C2)OC1=O` (configuration not stated), the cytotoxicity at 10 µM was found to be 5.09%.

On to `N#CCCn1nc(C(F)(F)F)c2c1CCCC2`, for which the cytotoxicity at 10 µM was -11.9%.

On to `Cc1cnn(CC2CCCCN2C(=O)c2ccc(NC3CC3)nc2)c1` (configuration not stated), for which the cytotoxicity at 10 µM is -11.9%.

Regarding `COc1ccc(F)cc1C(=O)N1CCCC(n2nc(C)nc2C)C1` (configuration not stated), the cytotoxicity at 10 µM is 3.05%.

As for `O=C(Cc1cn2ccsc2n1)N1CCCC(n2cncn2)C1` (configuration not stated), the cytotoxicity at 10 µM is -5.97%.

For the molecule `N#Cc1ccc(C(=O)NCCCNc2ccc(C(F)(F)F)cn2)cc1`, the cytotoxicity at 10 µM was -4.53%.

Take `Cc1ccc(CC(=O)N2CCN(CC(O)c3ccccc3)CC2)cn1` (configuration not stated): the cytotoxicity at 10 µM is -10.9%.

For `COCCN1CCCN(C(=O)NC(C)Cn2cccn2)CC1` (configuration not stated), the cytotoxicity at 10 µM was -9.39%.

With `Cc1cc(C)n(CCCn2cncc2-c2ccc3c(c2)CC(C)N3C)n1` (configuration not stated), the cytotoxicity at 10 µM came out at 0.94%.

Regarding `Cc1csc(C(Cc2ccsc2)NC(=O)CN(C)Cc2cccnc2)n1` (configuration not stated), the cytotoxicity at 10 µM is 0.471%.

Consider `Cc1cnnn1Cc1nnn2c1CN(Cc1ccccn1)CCC2`, for which the cytotoxicity at 10 µM is 9.73%.

`COCc1cnc2n1CCN(C1CCC1)C2C` (configuration not stated): the cytotoxicity at 10 µM was 4.77%.

Consider `CCOC(=O)C1(Cc2ccccc2-c2ccccc2OC)CCNCC1`, for which the cytotoxicity at 10 µM was -1.47%.

Turning to `CN1C(=O)CC(c2cnn(C)c2)C12CCN(C(=O)c1ccncc1)CC2` (configuration not stated), the cytotoxicity at 10 µM is -84.4%.

Consider `Fc1ccc(CN2CCC3(CC2)CCN(Cc2nccs2)CC3)cc1`, for which the cytotoxicity at 10 µM was 4.92%.

Regarding `CC(=O)NCC(=O)N1CCn2cc(CN(C)Cc3ccco3)nc2C1`, the cytotoxicity at 10 µM turned out to be 4.81%.

In the case of `Cc1ccc(N2CC[C@H](OCC3CC3)[C@@H]2Cc2cccnc2)nn1`, the cytotoxicity at 10 µM stood at 1.13%.
